Columns and labels:
[1] = target: T1, Tyrosine-protein phosphatase non-receptor type 2 (Homo sapiens, UniProt P17706); test: Inhibition of T cell protein tyrosine phosphatase (TC-PTP) at pH 7.0; assay type: single protein
T1 sequence (P17706 whole entry): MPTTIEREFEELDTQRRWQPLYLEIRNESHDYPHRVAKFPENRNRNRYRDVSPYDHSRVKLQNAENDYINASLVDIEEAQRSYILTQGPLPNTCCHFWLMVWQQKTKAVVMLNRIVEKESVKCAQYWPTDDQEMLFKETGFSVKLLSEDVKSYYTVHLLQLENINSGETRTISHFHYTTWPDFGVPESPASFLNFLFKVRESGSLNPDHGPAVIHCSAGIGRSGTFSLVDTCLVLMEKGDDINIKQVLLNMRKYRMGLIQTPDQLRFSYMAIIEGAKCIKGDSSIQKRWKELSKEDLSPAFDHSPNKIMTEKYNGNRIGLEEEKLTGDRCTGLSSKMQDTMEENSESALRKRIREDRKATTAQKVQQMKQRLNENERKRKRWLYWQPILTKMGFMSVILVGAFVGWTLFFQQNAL
Outline: (§1)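 Ki from a pNPP hydrolysis assay with recombinant TC-PTP, run at pH 7.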

[2] = target: T2, Tyrosine-protein phosphatase non-receptor type 1 (Homo sapiens, UniProt P18031); test: Inhibitory effect against recombinant human protein-tyrosine phosphatase 1B (PTP1B), using p-nitrophenyl phosphate substrate at pH 5.5.
T2 sequence (P18031 whole entry): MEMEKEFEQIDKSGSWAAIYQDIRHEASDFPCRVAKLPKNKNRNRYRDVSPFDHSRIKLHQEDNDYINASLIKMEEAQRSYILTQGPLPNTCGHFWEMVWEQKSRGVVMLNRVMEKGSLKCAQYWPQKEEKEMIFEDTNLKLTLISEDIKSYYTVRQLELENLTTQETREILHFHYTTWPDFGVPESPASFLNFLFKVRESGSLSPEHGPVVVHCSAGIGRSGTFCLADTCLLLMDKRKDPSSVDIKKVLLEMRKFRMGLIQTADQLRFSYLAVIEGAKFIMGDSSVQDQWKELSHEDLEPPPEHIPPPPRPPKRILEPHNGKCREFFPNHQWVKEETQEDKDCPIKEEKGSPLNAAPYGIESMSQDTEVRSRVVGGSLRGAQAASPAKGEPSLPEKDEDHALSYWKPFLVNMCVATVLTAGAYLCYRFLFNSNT

[3] = target: T2, Tyrosine-protein phosphatase non-receptor type 1; test: Inhibition of human recombinant Protein-tyrosine phosphatase 1B.
Outline: (§2)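 Enzyme is a soluble recombinant human PTP1B (residues 1–321). Ki is measured at pH 5.5 with p-nitrophenyl phosphate (pNPP) as substrate.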

[4] = target: Receptor-type tyrosine-protein phosphatase F (Homo sapiens, UniProt P10586); test: Inhibitory effect against protein-tyrosine phosphatase Lar, using p-nitrophenyl phosphate as substrate at pH 5.5.
Sequence of Receptor-type tyrosine-protein phosphatase F (P10586 whole entry): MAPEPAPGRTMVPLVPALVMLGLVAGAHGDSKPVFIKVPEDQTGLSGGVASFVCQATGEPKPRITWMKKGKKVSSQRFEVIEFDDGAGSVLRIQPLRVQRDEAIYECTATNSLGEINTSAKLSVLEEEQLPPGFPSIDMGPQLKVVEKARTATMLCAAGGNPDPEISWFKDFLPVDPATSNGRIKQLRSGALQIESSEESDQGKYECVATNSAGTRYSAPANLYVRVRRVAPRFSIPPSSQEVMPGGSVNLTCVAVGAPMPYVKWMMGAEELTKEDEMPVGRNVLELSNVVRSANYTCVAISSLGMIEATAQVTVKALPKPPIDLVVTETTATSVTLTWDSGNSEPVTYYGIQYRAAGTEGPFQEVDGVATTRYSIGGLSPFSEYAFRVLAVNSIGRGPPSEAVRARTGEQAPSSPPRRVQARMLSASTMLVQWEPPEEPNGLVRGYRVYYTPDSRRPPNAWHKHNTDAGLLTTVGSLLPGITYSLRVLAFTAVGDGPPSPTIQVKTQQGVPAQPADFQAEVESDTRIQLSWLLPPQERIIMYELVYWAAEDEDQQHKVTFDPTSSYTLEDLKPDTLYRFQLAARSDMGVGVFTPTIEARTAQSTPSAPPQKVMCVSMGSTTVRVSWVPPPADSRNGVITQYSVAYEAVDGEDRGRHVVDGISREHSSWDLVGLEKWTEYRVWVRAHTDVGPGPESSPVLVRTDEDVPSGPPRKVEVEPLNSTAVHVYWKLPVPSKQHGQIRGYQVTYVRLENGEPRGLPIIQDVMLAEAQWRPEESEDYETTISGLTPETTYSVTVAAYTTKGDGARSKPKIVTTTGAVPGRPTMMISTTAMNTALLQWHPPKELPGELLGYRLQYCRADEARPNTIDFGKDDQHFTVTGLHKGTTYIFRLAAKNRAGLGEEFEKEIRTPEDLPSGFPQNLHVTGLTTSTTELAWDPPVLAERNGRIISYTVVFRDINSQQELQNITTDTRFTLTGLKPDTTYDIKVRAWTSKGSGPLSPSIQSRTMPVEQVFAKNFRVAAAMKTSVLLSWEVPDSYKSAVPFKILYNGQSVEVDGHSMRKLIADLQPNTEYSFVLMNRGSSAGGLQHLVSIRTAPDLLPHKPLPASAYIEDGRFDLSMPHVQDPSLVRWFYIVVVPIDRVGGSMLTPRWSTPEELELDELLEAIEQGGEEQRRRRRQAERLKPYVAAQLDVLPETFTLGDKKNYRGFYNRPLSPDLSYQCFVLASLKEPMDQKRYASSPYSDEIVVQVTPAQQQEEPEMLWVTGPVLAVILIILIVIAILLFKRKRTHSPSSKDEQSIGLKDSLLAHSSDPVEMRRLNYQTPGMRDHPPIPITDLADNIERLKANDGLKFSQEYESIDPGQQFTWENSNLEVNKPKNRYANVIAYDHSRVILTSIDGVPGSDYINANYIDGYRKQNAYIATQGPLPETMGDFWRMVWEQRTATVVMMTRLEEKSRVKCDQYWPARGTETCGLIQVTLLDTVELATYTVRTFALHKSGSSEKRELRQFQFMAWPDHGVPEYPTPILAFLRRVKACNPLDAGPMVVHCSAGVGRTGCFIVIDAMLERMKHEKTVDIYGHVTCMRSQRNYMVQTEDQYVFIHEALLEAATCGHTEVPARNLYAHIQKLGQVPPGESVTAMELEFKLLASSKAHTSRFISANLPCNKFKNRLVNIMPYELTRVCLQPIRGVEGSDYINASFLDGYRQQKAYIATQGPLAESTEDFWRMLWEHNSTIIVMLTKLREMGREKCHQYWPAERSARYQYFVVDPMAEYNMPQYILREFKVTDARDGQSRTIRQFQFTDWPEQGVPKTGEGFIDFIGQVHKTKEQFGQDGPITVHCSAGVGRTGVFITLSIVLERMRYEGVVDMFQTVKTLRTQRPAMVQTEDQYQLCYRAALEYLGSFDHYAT

[5] = target: Receptor-type tyrosine-protein phosphatase alpha (Homo sapiens, UniProt P18433); test: Inhibitory effect against human protein-tyrosine phosphatase alpha (PTPalpha), using p-nitrophenyl phosphate substrate at pH 5.5.
Sequence of Receptor-type tyrosine-protein phosphatase alpha (P18433 whole entry): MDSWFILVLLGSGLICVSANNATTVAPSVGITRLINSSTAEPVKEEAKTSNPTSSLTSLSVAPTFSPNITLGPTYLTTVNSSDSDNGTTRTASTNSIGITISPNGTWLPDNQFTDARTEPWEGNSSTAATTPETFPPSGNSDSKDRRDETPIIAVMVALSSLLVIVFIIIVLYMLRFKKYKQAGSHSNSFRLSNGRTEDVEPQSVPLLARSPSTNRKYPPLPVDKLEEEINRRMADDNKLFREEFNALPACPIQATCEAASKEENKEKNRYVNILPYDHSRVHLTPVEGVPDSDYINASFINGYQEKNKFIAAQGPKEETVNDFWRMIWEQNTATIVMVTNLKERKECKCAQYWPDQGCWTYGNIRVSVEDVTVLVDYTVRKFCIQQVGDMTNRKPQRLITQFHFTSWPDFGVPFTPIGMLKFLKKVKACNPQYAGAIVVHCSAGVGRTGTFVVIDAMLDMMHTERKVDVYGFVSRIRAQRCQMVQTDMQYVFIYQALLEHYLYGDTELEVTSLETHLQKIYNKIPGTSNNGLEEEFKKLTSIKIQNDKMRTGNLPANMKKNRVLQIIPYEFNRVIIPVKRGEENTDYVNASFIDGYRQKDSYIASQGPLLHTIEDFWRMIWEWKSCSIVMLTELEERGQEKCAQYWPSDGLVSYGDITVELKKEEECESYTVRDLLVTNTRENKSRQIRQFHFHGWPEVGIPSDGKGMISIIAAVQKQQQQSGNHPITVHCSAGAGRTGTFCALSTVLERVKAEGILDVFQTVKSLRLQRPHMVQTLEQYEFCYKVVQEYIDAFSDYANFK
Outline: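 Ki from pNPP hydrolysis assays at pH 5.5 with recombinant PTPα or LAR.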

[6] = target: T2, Tyrosine-protein phosphatase non-receptor type 1; test: Inhibitory effect against recombinant human PTP1B (Protein Tyrosine phosphatase 1B) using p-nitrophenyl phosphate substrate at pH 5.5; outline: as §2
[7] = Pharmacokinetic Parameter clearance was reported for Protein Tyrosine Phosphatase 1B; assay type: ADME, organism-based; settings: in vivo
[8] = Oral bioavailability; assay type: ADME, organism-based; settings: eutheria, in vivo, read-out: f (po)
[9] = Pharmacokinetic Parameter t1/2 was reported for Protein Tyrosine Phosphatase 1B; assay type: ADME, organism-based; settings: in vivo
[10] = target: T1, Tyrosine-protein phosphatase non-receptor type 2; test: Inhibitory effect against inhibitory effect against T cell protein tyrosine phosphatase (TC-PTP) using p-nitrophenyl phosphate as substrate at pH 7.0; outline: as §1
[11] = target: T2, Tyrosine-protein phosphatase non-receptor type 1; test: Inhibitory effect against recombinant human Protein-tyrosine phosphatase 1B (PTP1B) using p-nitrophenyl phosphate substrate at pH 5.5;ND is not determined; outline: as §2
[12] = Pharmacokinetic Parameter Vss was reported for Protein Tyrosine Phosphatase 1B; assay type: ADME, organism-based; settings: in vivo; read-out: Vss
[13] = Pharmacokinetic Parameter half life was reported for Protein Tyrosine Phosphatase 1B; assay type: ADME, organism-based; settings: in vivo

| Compound | Ki [2] | Ki [3] | Ki [4] | Ki [5] | other results |
| --- | --- | --- | --- | --- | --- |
| CN1CCc2c(sc(NC(=O)C(=O)O)c2C(=O)O)C1 | 1 µM | 11 µM |  |  | Ki [1]: 22 µM |
| O=C(O)C(=O)Nc1sc2c(c1C(=O)O)CCN(Cc1ccc3ccccc3n1)C2 | 1.8 µM | 29 µM |  |  |  |
| O=C(O)C(=O)Nc1sc2c(c1C(=O)O)CCN(CCc1ccccn1)C2 |  | 12 µM |  |  | Ki [1]: 19 µM |
| O=C(O)C(=O)Nc1sc2c(c1C(=O)O)CCN(CCC(c1ccccc1)c1ccccc1)C2 |  | 5.9 µM |  |  |  |
| O=C(O)C(=O)Nc1sc2c(c1C(=O)O)CCCCC2 | 12 µM |  | 400 µM | 320 µM |  |
| O=C(O)C(=O)Nc1sc2c(c1C(=O)O)CCCC2 |  |  | 410 µM | 290 µM |  |
| O=C(O)C(=O)Nc1sc2c(c1C(=O)O)CCN(Cc1ccncc1)C2 | 1.1 µM | 12 µM |  |  |  |
| O=C(O)C(=O)Nc1sc2c(c1C(=O)O)CCN(Cc1ccccn1)C2 | 1 µM | 23 µM |  |  | Ki [1]: 48 µM |
| O=C(O)C(=O)Nc1sc2c(c1C(=O)O)CCN(CCc1ccc(OCc3ccccc3)cc1)C2 |  | 15 µM |  |  | Ki [1]: 10 µM |
| O=C(O)C(=O)Nc1sc2c(c1C(=O)O)CCOC2 |  |  |  | 170 µM | clearance [7]: 17 mL/min/kg; bioavailability [8]: 85%; half-life [9]: 1.3 h |
| O=C(O)C(=O)Nc1sc2c(c1C(=O)O)CCN(Cc1ccccc1)C2 | 1 µM | 14 µM |  |  | Ki [1]: 24 µM |
| O=C(O)C(=O)Nc1sc2c(c1C(=O)O)CCN(Cc1ccc3ccccc3c1)C2 |  | 42 µM |  |  | Ki [10]: 34 µM |
| O=C(O)C(=O)Nc1cscc1C(=O)O |  |  |  |  | Ki [11]: 75 µM |
| O=C(O)C(=O)Nc1sc2c(c1C(=O)O)CCN(CCc1cccc3ccccc13)C2 |  | 11 µM |  |  | Ki [1]: 11 µM |
| O=C(O)C(=O)Nc1sc2c(c1C(=O)O)CCN(CCc1ccc(-c3ccccc3)cc1)C2 |  | 8 µM |  |  | Ki [1]: 12 µM |
| O=C(O)C(=O)Nc1sc2c(c1C(=O)O)CCC(O)C2 (stereo not drawn) | 2 µM |  |  | 215 µM |  |
| O=C(O)C(=O)Nc1sc2c(c1C(=O)O)CCNC2 | 0.29 µM | 4.7 µM |  |  | Vd [12]: 0.9 L/kg; clearance [7]: 6.4 mL/min/kg; bioavailability [8]: 56%; Ki [1]: 9.4 µM; half-life [13]: 2.8 h |
| O=C(O)C(=O)Nc1sc2c(c1C(=O)O)CCN(Cc1cccnc1)C2 | 0.9 µM | 12 µM |  |  |  |
| CN(C(=O)C(=O)O)c1ccccc1C(=O)O | 1100 µM |  | > 2000 µM | > 2000 µM |  |
| O=C(O)C(=O)Nc1sc2c(c1C(=O)O)CCN(CCc1ccncc1)C2 |  | 8.7 µM |  |  | Ki [1]: 13 µM |
| O=C(O)C(=O)Nc1sc2c(c1C(=O)O)CCS(=O)(=O)C2 | 6.1 µM |  |  | 322 µM |  |
| O=C(O)C(=O)Nc1sc2c(c1C(=O)O)CCN(CCc1ccccc1OCc1ccccc1)C2 |  | 16 µM |  |  | Ki [1]: 17 µM |
| O=C(O)C(=O)Nc1sc2c(c1C(=O)O)CCN(CCCc1ccccc1)C2 |  | 7.3 µM |  |  | Ki [1]: 12 µM |

The next lines start with results.

| Ki [2] | Ki [3] | Ki [4] | Ki [5] | Compound | other results |
| --- | --- | --- | --- | --- | --- |
| 13 µM |  | 90 µM | 250 µM | O=C(O)C(=O)Nc1cc(-c2ccccc2)sc1C(=O)O |  |
| 0.7 µM | 8.3 µM |  |  | COc1cccc(CN2CCc3c(sc(NC(=O)C(=O)O)c3C(=O)O)C2)c1 |  |
| 1.3 µM |  |  | 52 µM | O=C1CCc2c(sc(NC(=O)C(=O)O)c2C(=O)O)C1 |  |
| 2.5 µM |  | 50 µM | 200 µM | O=C(O)COc1ccc(-c2cc(NC(=O)C(=O)O)c(C(=O)O)s2)cc1 |  |
| 160 µM |  | > 2000 µM | 1000 µM | O=C(O)C(=O)Nc1cnccc1C(=O)O |  |
| 11 µM |  | 90 µM | 200 µM | O=C(O)C(=O)Nc1cc(-c2ccsc2)sc1C(=O)O |  |
| 26 µM |  |  | 93 µM | O=C(O)C(=O)Nc1cc(-c2ccc(Oc3ccccc3)cc2)sc1C(=O)O |  |
|  |  | > 2000 µM | > 2000 µM | Cc1cccc(C(=O)O)c1NC(=O)C(=O)O | Ki [6]: 1100 µM |
| 12 µM |  |  | 530 µM | COc1cccc(-c2cc(NC(=O)C(=O)O)c(C(=O)O)s2)c1 |  |
|  |  | > 2000 µM | 870 µM | O=C(O)C(=O)Nc1ccccc1C(=O)O |  |
| 5.1 µM |  |  | 363 µM | O=C(O)C(=O)Nc1sc2c(c1C(=O)O)CC[S+]([O-])C2 (stereo not drawn) |  |
| 8.3 µM |  |  | 100 µM | O=C(O)C(=O)Nc1sc2c(c1C(=O)O)CCSC2 |  |
| 12 µM |  | 900 µM | 340 µM | O=C(O)C(=O)Nc1sc2c(c1C(=O)O)CCC2 |  |
| 8 µM |  |  | 1790 µM | COc1cc(OC)cc(-c2cc(NC(=O)C(=O)O)c(C(=O)O)s2)c1 |  |
| 6.1 µM |  | 113 µM | 250 µM | Nc1cccc(-c2cc(NC(=O)C(=O)O)c(C(=O)O)s2)c1 |  |
| 10 µM |  | 160 µM | 100 µM | O=C(O)C(=O)Nc1cc(-c2ccc(Cl)cc2)sc1C(=O)O |  |

| Ki [2] | Ki [3] | Ki [4] | Ki [5] | Compound | other results |
| --- | --- | --- | --- | --- | --- |
| 2000 µM |  | 2000 µM | > 2000 µM | Cc1csc(C(=O)O)c1NC(=O)C(=O)O |  |
| 4.7 µM |  | 165 µM | 700 µM | O=C(O)C(=O)Nc1cc(-c2cccc([N+](=O)[O-])c2)sc1C(=O)O |  |
| 13 µM |  | 50 µM | 100 µM | CC(C)Cc1ccc(-c2cc(NC(=O)C(=O)O)c(C(=O)O)s2)cc1 |  |
| 37 µM |  | 2000 µM | > 2000 µM | O=C(O)C(=O)Nc1ccsc1C(=O)O |  |
| 9 µM |  |  | 150 µM | COc1ccc(-c2cc(NC(=O)C(=O)O)c(C(=O)O)s2)cc1 |  |
|  |  | 420 µM | 89 µM | O=C(O)C(=O)Nc1ccc(I)cc1C(=O)O | Ki [6]: 14 µM |
| 1700 µM |  | > 2000 µM | > 2000 µM | Cc1cccc(NC(=O)C(=O)O)c1C(=O)O |  |
| 4.5 µM |  |  | 210 µM | O=C(O)C(=O)Nc1cc(-c2ccc(O)cc2)sc1C(=O)O |  |
| 18 µM |  | 550 µM | 800 µM | O=C(O)C(=O)Nc1ccc2cc[nH]c2c1C(=O)O |  |
|  | 9 µM |  |  | O=C(O)C(=O)Nc1sc2c(c1C(=O)O)CCN(CCc1ccsc1)C2 | Ki [1]: 12 µM |
| 8 µM |  | 450 µM | 180 µM | O=C(O)C(=O)Nc1cc2[nH]ccc2cc1C(=O)O |  |
| 108 µM |  | > 2000 µM |  | O=C(O)C(=O)Nc1sccc1C(=O)O |  |
| 16 µM |  |  | 65 µM | O=C(O)C(=O)Nc1cc(-c2ccc(OCc3ccccc3)cc2)sc1C(=O)O |  |
| 14 µM |  | 700 µM | 280 µM | O=C(O)C(=O)Nc1ccc(-c2ccccc2)cc1C(=O)O |  |
| 25 µM |  |  | 980 µM | COc1ccc(-c2cc(NC(=O)C(=O)O)c(C(=O)O)s2)cc1OC |  |
| 8 µM |  | 110 µM | 210 µM | O=C(O)C(=O)Nc1cc(-c2ccc(F)cc2)sc1C(=O)O |  |

Source: ChEMBL document CHEMBL1135823, “Discovery and SAR of a novel selective and orally bioavailable nonpeptide classical competitive inhibitor class of protein-tyrosine phosphatase 1B” (J Med Chem, 2002)
